# D1 allo mod – D1 dopamine receptor (human) allosteric modulation; P21728; HEK293 D1, CRE-luciferase, dopamine EC30 potentiation; actives deviate in either direction; B-score at 10 µM; actives 5.9% (n = 58,000); AID 641;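 active = luminescence count or its row- and column-corrected plate score outside the 99.7% band of the plate's sample wells, on either side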
# SF1 activator – SF-1 (human) activation. activation, % at 10 µM. actives 1.9% (n = 65,000). Q13285. CHO-K1 Gal4-SF-1 LBD luciferase reporter; % increase over DMSO SF-1-specific signal;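 active = activation above the mean activation of all tested compounds plus 3 SD, cut at about 50% in these data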
#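 Assay system – CHO-K1 cells with Gal4–hSF-1 LBD chimera plus Gal4-driven luciferase · Quantity – 4,000 cells per well · Times – compound added 1 h post-seeding, 20 h exposure at 37 °C, 5% CO2 · Measured by – luciferase light emission · Benchmarks – DMSO and mock-transfected background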
# HePTP inhibitor – human HePTP phosphatase inhibition; recombinant HePTP phosphatase activity, OD absorbance; inhibition, % at 20 µM; actives 0.64% (n = 110,000); in the data active = inhibition above about 50%; inconclusive = no clear call, values can overlap the other calls;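 note: plate controls were vehicle for no effect and reference inhibitor for full effect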
# RORa activator – activators of human nuclear receptor RORA; P35398; CHO-K1 Gal4-RORA LBD luciferase reporter, luminescence; percent increase over mock-subtracted basal signal; activation, % at 10 µM; actives 1.5% (n = 65,000); AID 560;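 active = activation above the mean of all tested compounds plus 3 SD, cut at about 49% in these data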;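 note: 0% = DMSO-treated RORA cells and 100% = added signal equal to DMSO minus mock-transfected cells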
# Target sequence (P35398 whole entry, looked up, the tested form may be a part): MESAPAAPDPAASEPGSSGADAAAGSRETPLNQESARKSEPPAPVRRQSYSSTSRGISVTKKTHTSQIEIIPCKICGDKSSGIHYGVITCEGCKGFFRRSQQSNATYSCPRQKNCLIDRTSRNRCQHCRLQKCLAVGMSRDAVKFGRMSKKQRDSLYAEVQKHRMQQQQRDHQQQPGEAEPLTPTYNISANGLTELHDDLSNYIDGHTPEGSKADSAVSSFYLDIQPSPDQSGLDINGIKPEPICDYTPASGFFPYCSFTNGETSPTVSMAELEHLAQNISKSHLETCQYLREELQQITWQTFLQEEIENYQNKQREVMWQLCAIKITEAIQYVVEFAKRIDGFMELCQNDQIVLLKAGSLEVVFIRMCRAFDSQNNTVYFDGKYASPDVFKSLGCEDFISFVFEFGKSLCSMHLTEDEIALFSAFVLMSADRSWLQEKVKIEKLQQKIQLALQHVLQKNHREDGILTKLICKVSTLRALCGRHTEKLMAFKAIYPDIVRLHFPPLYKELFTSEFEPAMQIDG
# M1 agonist – activates the M1 muscarinic receptor; CHO-M1 cells, Fluo-4 calcium fluorescence, agonist mode; active compounds read high; B-score at 10 µM; actives 3% (n = 64,000);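 active = fluorescence rise, raw or as B-score row- and column-corrected plate score, outside the 99.7% band of its plate's samples, either direction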
# M1 antagonist – M1 muscarinic receptor (rat) antagonism | P08482 | CHO-M1 cells, Fluo-4 calcium, ACh EC80 antagonist mode; active compounds read low | B-score at 10 µM | actives 3.4% (n = 64,000);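 active = calcium fluorescence response, raw or row-and-column corrected B-score, differing from the plate sample mean either way at a set confidence level, mostly lower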
# M1 ag confirm – confirmation of rat M1 muscarinic receptor agonists; shares compounds with M1 agonist; CHO-M1 cells, Fluo-4 calcium fluorescence, agonist mode; actives lie on both sides; fluorescence change (max-min) at 10 µM; actives 19% (n = 1,700); AID 1488;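 active = fluorescence change differs from the solvent-only DMSO control mean at a set confidence level in both duplicate runs; inconclusive = differs from solvent-only control mean in just one of two runs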;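 note: an EC20 dose of acetylcholine follows compound addition during the same imaging run; raw fluorescence intensity difference in instrument units with no normalization to controls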
# M4 ag counter – counter-screen for M1 agonists: activity at rat M4 receptor; CHO M4/Gqi5 cells, Fluo-4 calcium fluorescence, agonist mode; actives lie on both sides; shares compounds with M1 agonist; fluorescence change (max-min) at 10 µM; actives 9% (n = 1,700);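 active = fluorescence change differing from the plate's solvent-only control wells at 99.7% confidence in both duplicates, whether higher or lower; inconclusive = differs from solvent controls in only one of two duplicates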
# Numbers without * were called inactive; u = inconclusive; x = not tested or not shown; ! = a repeat was not active. This is a sample that favours compounds with a hit; in the whole collection about 8.2% have one here.
SMILES,D1 allo mod,SF1 activator,HePTP inhibitor,RORa activator,M1 agonist,M1 antagonist,M1 ag confirm,M4 ag counter
N#CCCn1cc(C(CC(=O)c2ccc(Br)cc2)C(=O)O)c2ccccc21 (stereo not given),-0.0049,10,7,-8,-0.4,-0.099,x,x
COC(=O)c1ccc(-c2ccc(/C=N\Nc3ccc([N+](=O)[O-])cn3)o2)cc1,x,x,-4,x,x,x,x,x
COCCn1c(C)cc(C(=O)CSc2ncn[nH]2)c1C,-0.17,25,5,7,0,-0.52,x,x
CC1(C)Cc2c(sc3[nH]c(=S)n(Cc4ccccc4)c(=O)c23)CO1,x,x,8,x,x,x,x,x
Cn1c(SCc2nc3ccccc3s2)nnc1-c1cccs1,-0.58,21,6,-3,0.059,0.01,x,x
CC(=O)c1n[nH]nc1NC(=O)c1ccccc1,0.0011,24,-3,-7,2.8*,0.47,u,-40
CCOc1ccc(NC(=O)CC2CC(C)(C)OC2=O)cc1 (stereo not given),0.016,3,2,-3,12*,0.23,-23,u
O=C(CSc1nnc(-c2ccc(O)cc2)o1)N1CCOCC1,-0.62,29,10,45,-0.1,-0.092,x,x
O=C(Nc1ccc(F)cc1)N(Cc1ccco1)Cc1cc2cc3c(cc2[nH]c1=O)OCO3,-0.2,13,-2,24,-2.5*,0.79,-13,-22
COc1ccccc1-c1nnc(Nc2nc3c(OC)cccc3s2)o1,-0.63,-67,2,-42,-1.9,0.29,x,x
CC1(C)CC(=O)C=C(NCc2cccnc2)C1,-0.6,-11,-4,-12,0.89,0.77,x,x
CCOC(=O)N1CCC(NCCNC(=O)c2ccc(Cl)cc2)CC1,-0.37,-14,6,3,18*,-0.87,115*,1.4
O=C(CC1SC(=Nc2ccccc2)N(CCCO)C1=O)Nc1ccc(Cl)cc1 (stereo not given),-0.64,12,-3,13,4.4*,-0.89,-4.6,u
CC(=O)N1CCN(c2ccccc2NC(=O)COc2cc(C)ccc2C(C)C)CC1,-5.3*,1,6,-7,4.3*,-0.87,-26*,-56
CCOC(=O)C1CCCN(c2cc(C)nc3cc(-c4ccc(F)cc4)nn23)C1 (stereo not given),0.24,10,10,4,30*,-3.8*,386*,-23
COC1=CC(CC(=O)c2ccc(OC)c(OC)c2)C(C(=O)c2ccccc2Cl)C=C1OC (stereo not given),x,x,5,x,x,x,x,x
COc1ccccc1CN1CCN(Cc2ccncc2)CC1,x,x,4,x,x,x,x,x
CCC(CC)C(=O)NCCc1cc2c(C)ccc(C)c2[nH]c1=O,-0.22,10,0,-3,-2.2,-0.39,x,x
c1ccc2oc(-c3nn4c(Cn5cnc6ccccc65)nnc4s3)cc2c1,-0.18,12,4,-11,0.026,-0.14,x,x
Nc1ccc2c(C(F)(F)F)cc(=O)oc2c1,-0.00044,-9,7,18,26*,0.2,171*,146
CCCCOc1ccc(C(=O)Nc2ccncc2)cc1,-2.9,-6,1,-8,11*,-3.7*,-17,u
Cc1cc(=O)[nH]c2ccccc12,-0.034,-8,3,-13,0.59,0.64,x,x
CCn1c(SCC(=O)N2CCOCC2)nc2oc3c(Cl)cc(Cl)cc3c(=O)c2c1=O,-2.5,-14,x,-41,4.4*,-0.78,5.6,5
CCN(Cc1ccccc1)C(=O)C1CCN(Cc2ccc(OC)c(OC)c2OC)CC1,-0.16,-4,11,-9,-0.99,-0.65,x,x
O=C(Cc1ccccc1)Nc1nc2ccccc2[nH]1,-5.5*,18,x,34,-0.018,0.018,x,x
SMILES,D1 allo mod,SF1 activator,HePTP inhibitor,RORa activator,M1 agonist,M1 antagonist,M1 ag confirm,M4 ag counter
OCC12COC(c3ccccc3)N1C(c1ccccc1)OC2 (stereo not given),-0.49,-2,3,-10,8.3*,0.8,-16,u
CN1CCc2c(sc3c2C(=O)NC(c2cccc(OC(=O)c4cccs4)c2)N3)C1 (stereo not given),-0.9,58*,8,62*,5.7*,-0.014,39,41
Cc1ccc2cccc(S(=O)(=O)Nc3ccc4c(c3)OCO4)c2n1,-0.014,-2,-4,-25,-0.8,0.64,x,x
COc1cc(C2CC(=O)Nc3ccccc3S2)cc(OC)c1OC (stereo not given),-1.8,9,x,-10,5.9*,-1.5,-7.2,u
CC(C)=NNc1nnc2c(n1)[nH]c1ccccc12,x,x,-8,x,x,x,x,x
CCN(CC)C(=O)c1cc(-c2ccc(Br)cc2)on1,0.92,56*,7,18,0.13,0.011,x,x
Cc1ccc(-c2nnc3sc(-c4ccncc4)nn23)cc1,2.5,-15,13,-3,-0.14,-0.67,x,x
O=C(NCc1ccco1)c1ccc(COCC(F)(F)C(F)F)cc1,0.031,-5,0,6,0.26,0.57,x,x
COc1ccc(CC(=O)N2CCOCC2)cc1OC,-0.46,-3,8,-3,-0.0089,-0.25,x,x
COc1ccc(NC(C)=O)cc1NC(=O)CN1CCN(CC(=O)Nc2ccccc2Cl)CC1,-1.2,18,2,2,4*,-0.035,u,-71
OCCN1CN=C(Nc2nc3ccccc3s2)NC1,0.061,-1,4,-5,-0.56,0.86,x,x
CSc1nnc(-c2ccc(C)cc2)o1,x,x,-2,x,x,x,x,x
CCn1nc(-c2ccccc2)c2nc3ccccc3nc21,2.2,-16,4,-14,24*,-0.93,24,11
COc1ccc(CNC(=O)c2cc(-c3ccco3)on2)cc1,-0.42,-5,6,-13,-0.58,-0.045,x,x
COc1ccccc1N1CCN(Cc2cc(Br)c(O)c3ncccc23)CC1,-1.5,-31,0,5,0.51,0.61,x,x
Nc1cc(N)cc(-c2nc3ccccc3[nH]2)c1,-1.4,32,8,0,0.37,0.018,x,x
COc1ccc(OC)c2[nH]c(=O)c(CCNC(=O)c3cc4ccccc4o3)cc12,0.65,-1,15,-9,2.5*,-1.1,-6.8,-22
COc1ccc(NS(=O)(=O)c2ccc(SC)cc2)cc1,-0.48,-3,0,-13,-1.3,-1.8,x,x

# Source: PubChem BioAssay
